In the library only some 4.3% were active in any assay of this set; here they are far more common.
Yeast superoxide – reduction of superoxide in aged yeast, primary screen, HTS | S. cerevisiae aged cells, superoxide DHE fluorescence; hits give low values | hit rate 0.18% among 330,000 | superoxide response (% of plate mean), % at 10 µM;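 active = superoxide response under a set limit, about three screen SD below normal, cut at about 65% in these data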;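 note: yeast aged for seven days with compound at 30 °C before DHE staining; 100% = average MFI of all compound-treated wells on the plate with controls excluded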
SMARCA2 activ – SMARCA2 (BRM) function activators, primary screen, cell-based, luminescence, high throughput; MG213 cells, MMTV-luciferase reporter, dexamethasone, overnight; activation, % at 9.1 µM; hit rate 1% among 370,000; in the data active = activation above about 7.8%;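 note: 0% = vehicle wells and 100% = reference activator wells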
SR-BI DiI-HDL act – activators of SR-BI mediated DiI-HDL uptake, primary screen, ldlA[mSR-BI] CHO cells, DiI fluorescence; 3 h; 100 = double the neutral-control signal; activation, % at 12.5 µM; hit rate 0.096% among 320,000; AID 504775, 2011;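 active = mean replicate activation of at least 60% and every replicate at or above 60%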;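 note: 0% = median plate neutral-control signal and 100% = twice that signal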
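System: LDL receptor-deficient CHO ldlA cells overexpressing murine SR-BI | Timing: 3 h uptake period with compound, 37 °C | Medium: HEPES-buffered (25 mM, pH 7.4) F12 plus 0.5% BSA | Dosing: Single-point compound dose | Signal: Bottom-read fluorescence, 550/595 nm | Read-out: Retained DiI signal reflecting DiI-HDL uptake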
Hep lipid drop – inhibitors of hepatocyte lipid droplet formation, primary screen, imaging, high-throughput imaging, BODIPY stain; hit rate 0.4% among 240,000; AML12 mouse hepatocytes, oleate lipid droplets; AID 1656, 2009; inhibition, % at 6.5 µM;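 active = lipid droplet intensity inhibited by at least 50%, with more than 500 cells counted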
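System: AML12 hepatocytes (mouse). Probe or stimulus: oleic acid at 100 µM to induce lipid droplet formation. Times: overnight treatment with compound plus oleate. Detection: Image-based BODIPY and DAPI two-channel analysis. Evaluation: percent inhibition of filter-corrected integrated lipid droplet intensity per well.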
SR-BI DiI inh – inhibitors of SR-BI mediated HDL lipid uptake, primary screen, ldlA[mSR-BI] cells, fluorescence, single point | Scavenger receptor class B member 1 (Mus musculus), Q61009 | inhibition, % at 12.5 µM | ldlA[mSR-BI] CHO cells, DiI-HDL uptake fluorescence, 3 h | hit rate 0.96% among 320,000;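 active = mean replicate inhibition of at least 70% and a set share of replicates each scoring 70 or more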;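 note: 0% = median of neutral control wells and 100% = median of positive control wells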
Target sequence (Q61009 whole entry, looked up): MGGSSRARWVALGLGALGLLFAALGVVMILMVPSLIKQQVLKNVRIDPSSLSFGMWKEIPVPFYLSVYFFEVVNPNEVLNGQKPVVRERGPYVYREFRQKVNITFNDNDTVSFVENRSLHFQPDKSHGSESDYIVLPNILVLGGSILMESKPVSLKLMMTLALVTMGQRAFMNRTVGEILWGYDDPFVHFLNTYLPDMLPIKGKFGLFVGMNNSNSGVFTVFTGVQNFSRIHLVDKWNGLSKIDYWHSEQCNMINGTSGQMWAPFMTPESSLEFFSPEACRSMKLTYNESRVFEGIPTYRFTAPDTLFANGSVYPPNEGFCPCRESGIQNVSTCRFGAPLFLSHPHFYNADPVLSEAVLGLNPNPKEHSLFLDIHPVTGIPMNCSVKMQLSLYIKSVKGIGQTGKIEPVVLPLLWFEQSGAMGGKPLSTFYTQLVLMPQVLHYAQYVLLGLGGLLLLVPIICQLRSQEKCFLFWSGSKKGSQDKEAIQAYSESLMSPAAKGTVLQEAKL
AHR act – AHR activators, primary screen, cell-based, luminescence, luciferase reporter, human; Aryl hydrocarbon receptor (Homo sapiens), P35869; hit rate 2.5% among 320,000; AID 2796, 2010; AHR-responsive luciferase reporter cells; activation, % at 5 µM; in the data active = activation above about 47%;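 note: 0% = vehicle wells and 100% = reference agonist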
SMARCA2 conf – SMARCA2 (BRM) function activators, confirmation, cell-based, luminescence, triplicate; MG213 cells, MMTV-luciferase with dexamethasone, overnight; MG213 cells expressing E1A, Rb sequestered; DMSO wells 0%, reference activator 100%; shares compounds with SMARCA2 activ; AID 652260, 2013; activation, % at 9.1 µM; hit rate 30% among 3,500;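 active = activation above its plate's cutoff, the mean activation of tested wells plus 3 SD, cut at about 7.9% in these data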
GAL4-VP16 Luc – GAL4-VP16 luciferase reporter activation, counter-screen for SMARCA2 (BRM) activator project, cell-based, pG5luc, luminescence, high throughput; AID 686939, 2013; shares compounds with SMARCA2 activ; HEK293 GAL4-VP16 pG5luc reporter; scaled: DMSO wells 0%, SAHA wells 100%; activation, % at 9.1 µM; hit rate 41% among 3,500;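 active = activation above the solvent-only control well mean plus 3 SD, averaged across control plates, cut at about 5.2% in these data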
* hit, by the source's call; ? = inconclusive; · = no result shown.

SMILES	Yeast superoxide	SMARCA2 activ	SR-BI DiI-HDL act	Hep lipid drop	SR-BI DiI inh	AHR act	SMARCA2 conf	GAL4-VP16 Luc
CN(CCO)c1cccc2c1S(=O)(=O)N(Cc1cn(Cc3ccccc3C(F)(F)F)nn1)Cc1ccccc1O2	·	-2.9	·	·	·	·	·	·
CCCCCCCCN1C(=O)[C@@H](CC(=O)N2CCOCC2)C[C@@]2(C(=O)OC)C1=C[C@H](C(C)C)O[C@@H]2C1CC1	·	0.6	·	·	·	·	·	·
C=CCN=C1NC(c2ccc(C(F)(F)F)cc2)C(C(=O)OC)=C(C)N1C (stereo unspecified)	·	-2.9	·	·	·	·	·	·
COc1ccc(C(=O)Nc2nc3ccc(OC)cc3s2)cc1	97.1	3.8	-53.5	-0.8	53.5	·	·	·
Cc1cc2[nH]c3c(c[n+](C)c4ccccc34)c2cc1C	79.6	112.2*	14.7	-81.4	-14.7	5.6	-15.7	-0.7
COC(=O)C1CCN(C2CN(Cc3cn(Cc4ccc(C(F)(F)F)cc4)nn3)S(=O)(=O)C2)CC1 (stereo unspecified)	·	0.5	·	·	·	·	·	·
Nc1c2ccccc2nc2ccccc12	111.4	54.8*	7.3	-84.6	-7.3	26.9	110.4*	1.6
CCOC(=O)[C@@]12CCCC=C1N(CCc1ccc(Cl)cc1)C(=O)[C@H]2CC(=O)N1CCOCC1	·	-3.7	·	·	·	·	·	·
Cc1nc2nc(C)c(NS(=O)(=O)c3ccc4c(c3)CCCC4)c(=O)n2[nH]1	108.3	8.9*	·	-2.1	·	1.5	-1.5	3.2
O=C(NC1CCCCC1)c1n[nH]c2c1CC(c1ccccc1)CC2 (stereo unspecified)	111.8	8.0*	-12.2	·	12.2	18.3	2.7	11.5*
Cn1ccc(C(=O)Nc2sc3c(c2C(N)=O)CCCCC3)n1	91.5	4.3	-7.5	3.5	7.4	8.1	·	·
COC(=O)[C@]12C[C@H](CC(=O)NCCc3ccccc3OC)C(=O)N(CCC3=CCCCC3)C1=C[C@H](C(C)C)O[C@@H]2C1CC1	·	-2.6	·	·	·	·	·	·
O=C(O)c1n[nH]c2c1CC(C1CCCCC1)CC2 (stereo unspecified)	124.3	1.8	-1.2	·	1.2	0.3	·	·
CC1CCCC(C)N1CCCNC(=O)c1ccc2nc(N3CCCCC3)sc2c1 (stereo unspecified)	102.7	17.6*	-1.3	0.4	1.3	7.2	9.8*	17.4*
CC(C)c1ccc(NC(=O)COC(=O)C2CCCCC2)cc1	106.2	8.4*	18.5	·	-18.5	0.7	-0.1	0.8
COCC(C)NC(=O)c1noc2c1CCc1cc(OC)ccc1-2 (stereo unspecified)	116.5	9.7*	-35.5	12.9	35.5	-6.4	2.9	11.1*
COC(=O)C[C@H]1CC[C@H]2[C@H](COc3ccc(NC(=O)c4ccccc4F)cc3C(=O)N2C)O1	·	-5.3	·	·	·	·	·	·
C/C(=N\NC(=O)c1nnn(-c2nonc2N)c1C)c1ccc(OCc2ccccc2)cc1	98.1	14.4*	12.9	10.5	-12.9	-0.3	4.5	6.1*
CCCN1C(=O)c2n[nH]c(C)c2C1c1ccc2c(c1)OCO2 (stereo unspecified)	·	-4.2	·	·	·	·	·	·
O=c1c2ccccc2n(Cc2ccco2)n1[C@@H](Cc1ccccc1)Cn1cc(-c2ccc(-c3ccccc3)cc2)nn1	·	-1.1	·	·	·	·	·	·
Cc1ccc(OCC(=O)Nc2ccc(N3CCCC3)cc2)cc1C	104.1	0.0	-71.3	·	?	-0.7	·	·
CS(=O)(=O)N(Cc1ccc(Cl)cc1)c1ccc(C(=O)NCc2ccccn2)cc1	96.0	2.8	-7.1	-25.3	7.1	1.6	·	·
C=CCOc1c(CNc2ccc(S(N)(=O)=O)cc2)cccc1OC	105.9	-3.8	32.2	-20.2	-32.2	8.4	·	·
c1ccc(-c2ncc3c(ccc4ccccc43)n2)cc1	97.0	9.1*	4.2	-20.3	-4.2	42.9	1.9	5.1*
Cc1ccccc1CS(=O)(=O)Cc1ccc(C(=O)Nc2cccc(Cl)c2F)o1	·	-0.7	·	·	·	·	·	·
SMILES	Yeast superoxide	SMARCA2 activ	SR-BI DiI-HDL act	Hep lipid drop	SR-BI DiI inh	AHR act	SMARCA2 conf	GAL4-VP16 Luc
CCN(C)c1ccc(/C=N\n2nnnc2N)cc1	99.2	12.3*	-18.0	7.0	18.0	30.7	7.6	14.9*
CN1C(c2ccccc2)CC2CN(c3ccccc3)C(=O)C21 (stereo unspecified)	·	-2.0	·	·	·	·	·	·
CC(C)c1ccc(N(C(=O)c2ccco2)C(C(=O)NC2CCCC2)c2ccncc2)cc1 (stereo unspecified)	91.5	8.0*	8.1	-1.4	-8.1	17.9	3.0	2.5
CCn1c(/C=C/c2ccccc2)nc2ccccc21	83.0	9.2*	-42.8	·	42.8	14.5	10.7*	10.7*
Cc1ccc(-n2c(SCC(=O)NN=Cc3ccc(-c4ccccc4)cc3)nnc2-c2ccccc2)cc1	·	-2.4	·	·	·	·	·	·
Cc1nc(NC(=O)/C=C/c2ccccc2)sc1C(=O)N(C)C	103.3	10.0*	-7.7	26.2	7.7	2.8	2.9	6.2*
Cc1cc(/C=C2/NC(=O)N(Cc3ccccc3F)C2=O)c(C)n1-c1ccccn1	111.8	-0.7	-35.1	-9.6	35.1	43.1	·	·
COc1ccc(C(C#N)N2N=C(c3ccccc3)CC2c2ccccc2)cc1OC (stereo unspecified)	98.0	13.4*	-1.2	-12.4	1.2	32.1	6.7	4.4
CCN(CC)C(=O)CC[C@H]1CC[C@]2(CCCN(C(=O)c3cccnc3)C2)O1	·	0.6	·	·	·	·	·	·
CC(C)Oc1ccc(C2CC(=O)N(c3cccc(C(=O)O)c3)C2=O)cc1 (stereo unspecified)	107.6	9.8*	1.8	·	-1.8	2.0	2.1	2.3
Cc1ccc(Nc2ccc(C(=O)O)cc2N)cc1	99.3	9.4*	·	·	·	20.6	1.3	9.5*
COc1ccc(C2=Nn3c(nnc3-c3ccccc3F)SC2)cc1OC1CCCC1	107.5	16.9*	13.4	·	-13.4	41.2	30.5*	20.5*
